Experimental data gathered from unrelated publications.
Each line is one published result; the experiments were not run side by side. Converted amounts (≈) assume the structure as drawn.

CN(Cc1ccc(C(C)(C)C)cc1)Cc1cccc2ccccc12
inhibition zone (Trichophyton mentagrophytes; microbial growth, disc diffusion; ATCC18748; 0.0005 µg/mL, 72 h): 14.5 mm

COC1=CC(=O)c2ccccc2C1=O
MIC (Trichophyton mentagrophytes; microbial growth, broth dilution; ATCC9533; 96 h): 6.25 µg/mL (≈ 33.2 µM)

Cc1c(C(N)=O)c(N)n(N)c(=O)c1C#N
inhibition zone (Enterobacter cloacae; microbial growth, well diffusion; ATCC23355; 500 µg/mL): 21 mm

Cn1cc2c3c1C(=O)C(NCCc1ccc(O)cc1)=CC3=[N+](C)CC2
IC50 (Babesia divergens; parasite growth, SYBR Green; 60 h, blood stage): 12.2 nM

CC(=O)Oc1ccc(-c2c(C(N)=O)c(N)n(N)c(=O)c2C#N)cc1
inhibition zone (Enterobacter cloacae; microbial growth, well diffusion; ATCC23355; 500 µg/mL): 12 mm

O=C1c2[nH]cc3c2C(=NCC3)c2c(-c3ccc(O)cc3)c[nH]c21
IC50 (Babesia divergens; parasite growth, SYBR Green; 60 h, blood stage): 614 nM

N#Cc1c(-c2ccc(Cl)cc2Cl)c(C(N)=O)c(N)n(N)c1=O
inhibition zone (Enterobacter cloacae; microbial growth, well diffusion; ATCC23355; 500 µg/mL): 14 mm

NC1=CC2=NCCc3c[nH]c(c32)C1=O
IC50 (Babesia divergens; parasite growth, SYBR Green; 60 h, blood stage): 411 nM

CN(Cc1ccc(C2(C(F)(F)F)CC2)cc1)Cc1cccc2ccccc12
inhibition zone (Trichophyton mentagrophytes; microbial growth, disc diffusion; ATCC18748; 0.001 µg/mL, 72 h): 8.5 mm
